According to the EternaBench riboswitch data:

Test system: MS2 coat protein
Test: apparent Kd, MS2 coat protein; higher = weaker binding; RNA-MaP array; FMN 200 µM where present
Method in brief: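 The apparent Kd comes from binding curves fitted cluster by cluster, filtered, and summarised as a median. Those curves followed SNAP-549-labelled MS2 coat protein from 0.7 or 1.5 nM, doubling to 3 µM, on Illumina sequencing-chip clusters where stalled E. coli RNA polymerase had transcribed the designs, without and then with constant ligand. The buffer was 100 mM Tris-HCl pH 7.5, 80 mM KCl, 4 mM MgCl2, BSA, DTT, yeast tRNA and Tween-20, and green signal was normalised to red-channel RNA signal and control-cluster median Fmax.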

[1] = designed as: OFF switch for flavin mononucleotide, no ligand
[2] = ligand present: flavin mononucleotide, designed as: OFF switch for flavin mononucleotide
[3] = designed as: ON switch for flavin mononucleotide, no ligand
[4] = ligand present: flavin mononucleotide, designed as: ON switch for flavin mononucleotide

Sequence | apparent Kd [1] | apparent Kd [2] | apparent Kd [3] | apparent Kd [4]
GGGCCCGGUGUGAGGAUAUUGGGUCUGAAAGGGCUCGAGAAGGCACAUGAGGAUCACCCAUGUAAGCCGGGCCC | 16.7 nM | 13.7 nM |  | 
GACAAUCUAUCUGAGGAUAUCAUGAAAAAAACAUGAGGAUCACCCAUGUGCAGGAAAACUGCAUAUGAGAAGGCAGAUAGAUUGA |  |  | 708 nM | 28.7 nM
ACUGCCACAGGAUAUACGAAACUCUUGGGUUCCGCCGUGUGACAUGAGGAUCACCCAUGUAGAAGGGUGGCUUA | 606 nM | 416 nM |  | 
GGGAAGGGCGGAGGAUAUCGACAUGAGGAUCACCCAUGUAUCACCCAUGUAUGAGAAGGUUGGAAGGAUUAAAACGUGAGGGUC | 57.6 nM | 44.3 nM |  | 
AUAAAUCAUGUAGGAUAUGCGUGGCGAAGCUAUGCAGAAGGACAUGAGGAUCACCCAUGUCAUUCCGUCUGCGUACAGACGGAA | 34.5 nM | 308 nM |  | 
AAUAGUGGAGGAUAUACAUGAGGAUCACCCAUGUAGAAAGGAAGUGUAUAUAUGGCGUGUAGAAGGCCAAAUAA | 36.4 nM | 34.1 nM |  | 
GACUUGUUAGGAUAUCUUACAUUUGCAUCAUAGUAACCUUUGGAGAAGGGACAUGAGGAUCACCCAUGUUUGGU | 62.3 nM | 53.5 nM |  | 
GGAUAGGACAGAGGAUAUACGCGCUAGAGAUACUAGCAAAAUUUCCUCACAUGAGGAUCACCCAUGUAGAAGGCUGUCCUAUCG | 20.1 nM | 580 nM |  | 
UUUAAUCGAAACAUGAGGAUCACCCAUGUGUUGUAAUUAACAUAGGAUAUUUGUAUACUUUUGUAAGAGAAGGAUGAUAAUACU |  |  | 22.4 nM | 15.8 nM
AUGAGCUCGUCAGGAUAUACGUCACUGCGUCAGCAGUGUGGUAAGAUCACAUGAGGAUCACCCAUGUAGAAGGGACGAGCUGAU | 14.6 nM | 307 nM |  | 
ACAUGAGGAUCACCCAUGUAGAAUGAAGAAGGUGGAUACUUGUGACUCACCCAUGUACAUAGGACUAAGGAUAUUCUAAUAAUU |  |  | 25.1 nM | 23 nM
UACUGACAUGAGGAUCACCCAUGUGAGGAUAUUCUCCUGCUAAAUUAAUGGUGGGUGUGAAGAAGGCACAAGGA | 37.3 nM | 120 nM |  | 
UUACUAUCACAGAAGGGUAGAUAGUAUAUAGAUGCAGGAUAUGUGACAUGAGGAUCACCCAUGUUUCACCCACAUGAGGAUCAC | 17.5 nM | 18.9 nM |  | 
UGAGGACAUGAGGAUCACCCAUGUAAGGAUAUGCGGAGAGUUUGGAGAGGUUGAGGAGGCAGAAGGUACAGGAU | 89.5 nM | 58.5 nM |  | 
GUAUUUAUAUAAGGAUAUAAGUCUAGGACAUGAGGAUCACCCAUGUGUGUCUUAGAAGGUAUAUAGGUAAUACUGUUACAGUAA |  |  | 86.1 nM | 23.6 nM
CCAGGCUGUGUGAGGAUAUGCUGGUCCUUGGAUCAGCAGAAGGCACAUGAGGAUCACCCAUGUGAAAAGCUUGG | 17.4 nM | 57.6 nM |  | 
GUAGCAUACCGAGGAUAUUCAUACCGGAAACGGACAUGAGGAUCACCCAUGUAGCGAAAGCUUUGGGAGAAGGCGGAAUGCUAC |  |  | 905 nM | 33.9 nM
CGUGUACGAGGAUAUAGAUUGGAUGACAUGAGGAUCACCCAUGUGAUCGAUCUAUUUGGUUUAGAAGGUGUACAUG | 13.4 nM | 14.2 nM |  | 
UGCACAUGAGGAUCACCCAUGUAUUGUUCGGUUAAUAGAAGUGAGGAUAUGCAUAAAAUAAGGUAGCAGAAGGCACAGGAUUCA |  |  | 23.9 nM | 25.4 nM
GGAUGACAAAGUCAUCCUAUUCGAACAUGAGGAUCACCCAUGUAGGAUAUGGUACUCAAAGAGUACCAGAAGGACAUGUGCUUU | 36.2 nM | 127 nM |  | 
CAGUACAGAGGAUAUACAUGAGGAUCACCCAUGUGUUUCAGCUAGGAGACUAGCGAAAGUAGAAGGCUGUACUG | 9.57 nM | 25.1 nM |  | 
GCCUUAUCGGUCAGGAUAUACAUUUGUUAGUUGUUGUAGAAGGGACAUGAGGAUCACCCAUGUACAUUACAUUG | 22.4 nM | 40.3 nM |  | 
UAAUCAUGUCCGUAUGUUUUCAGAGAGGAUAUACAUGCGGGCACCUUAACAUGAGGAUCACCCAUGUAGAAGGCUCUGAAAAUG | 97.3 nM | 22.5 nM |  | 
UUUAUAAAUUAGAAGGCGAGAUGAAUUACAAUAGACAUGAGGAUCACCCAUGUGUAUUCAUGUCUUGAGGAUAUAGUCAUAUAU |  |  | 118 nM | 58.1 nM
AGGAAACAUGAGGAUCACCCAUGUAAAAAAGUGGGAGGAUAUACUAGAAGAAACAAAAUAGUAGAAGGCCUAAAAA |  |  | 47.3 nM | 24.9 nM
CGCUCAAGAGAGAAGGAUAGAAUCAGAAGGCGUAACAUGAGGAUCACCCAUGUUUAGUAGUGUAACGAGGAUAUGAAAUGAGCG | 9.61 nM | 10.8 nM |  | 
AACAGUACAGGAUAUACAUGAGGAUCACCCAUGUGAGCUUUAAGUGCCGUAGCACAAAGUAGAAGGGUACUGGA | 24.4 nM | 91.8 nM |  | 
GGAUUACAUGAGGAUCACCCAUGUGAGGAUAUCGAUGUCCCUUGGCGCGUGCGGGACUCGAGAAGGCACUUGGA | 47.8 nM | 248 nM |  | 

Sequence | apparent Kd [1] | apparent Kd [2] | apparent Kd [3] | apparent Kd [4]
GAGCUAUGAGGAUAUGCAUAUAUGCGGUUUCGUGUGGUACUACAUGAGGAUCACCCAUGUAGAAGGCGUGGCAG | 16 nM | 17.5 nM |  | 
AAUCAUGUCCGAGGAUAUCUGGAAACAUUUUCAAGAGAAGGCGGACAUGAGGAUCACCCAUGUCUCUCCUCAUCAACUACAAAU | 14.6 nM | 89 nM |  | 
GGAUAGGACAGAGGAUAUACGGAUAGGAUCUACUAUCUUCUUCAAAUAACAUGAGGAUCACCCAUGUAGAAGGCUGUCCUAUCG | 16 nM | 31.9 nM |  | 
GGGUGACAUGAGGAUCACCCAUGUGAGGAUAUCUGGAUACUCUUUAUUUUAGAUAUCCAGAGAAGGCACACCCU | 501 nM | 306 nM |  | 
UGGUACUUGGGAGGAUAUGGGAAGAUACAUGAGGAUCACCCAUGUUUAAGAAUGCCGAGAGGCAACUAGAAGGCCCUAGUACCU |  |  | 493 nM | 20 nM
CUAAAUCAUGUAGGAUAUGGAUGGCGAAGCUACCCAGAAGGACAUGAGGAUCACCCAUGUCAGAACGUCUGCGUUCAGACGUUG | 35.7 nM | 217 nM |  | 
UUGGACGUCGUAGGAUAUGUAGGAUAUUCCUACAUGAGGAUCACCCAUGUUGACAUGGAAGAAGGUCAGAAGGACGAUGUCCAU |  |  | 344 nM | 559 nM
AACAGUACAGGAUAUACAUGAGGAUCACCCAUGUGAAGAAUAAGUGGCGUACCACAAAGUAGAAGGGUACUGGA | 29.3 nM | 120 nM |  | 
CGCUACGUUUCGUAGCAGUGUCAUCGAGAAGGCCCUGACAUGAGGAUCACCCAUGUUGUUACAUGGGAGGAUAUCGAUGAUACA |  |  | 12.8 nM | 4.99 nM
GUCAUGUGAGGAUAUGUAGCCACGAAAUCUUGUAGAGGCAGACAGAAGGCACAUGAGGAUCACCCAUGUGUUUU | 31.6 nM | 258 nM |  | 
UUGAUGUGAGGAUAUGUGAUCUGCCUUCUAUAUAGAUGAUUACAGAAGGCACAUGAGGAUCACCCAUGUAGAUC | 78.5 nM | 58.9 nM |  | 
GAAAACGCAGAGGAUAUUUCAGAUCAAAGCUGCAAAGAAGGCUGCACAUGAGGAUCACCCAUGUGGUCUUUAAA | 19.3 nM | 202 nM |  | 
UCACGGGAUUGAGGAUAUAUAUUUAUUAUUUUAAUAGAAGGCAAAGAGUUAGUUUUUUCACUAUACAUGAGGAUCACCCAUGUU | 33.4 nM | 30.5 nM |  | 
GACUCUAAGUUUGUCACUUAGAGAGAGGAUAUGGAAAACUUGACAUGAGGAUCACCCAUGUAUAAUCAGAAGGCUCGAGUACGA |  |  | 9.95 nM | 8.98 nM
GCACUUGCGUAGAAGGUACUAUAUAAUGCAGUGUAAGGAUAUACAUACAUGAGGAUCACCCAUGUAAAUGGAAUUUGCAAGUGC |  |  | 11.8 nM | 9.15 nM
AAGCGCGUAGGAUAUACAUGAGGAUCACCCAUGUGAGGAGGGAGUUGGAGGUGUGGAAGUAGAAGGACGGAGUG | 48.1 nM | 37.6 nM |  | 
GAGUGACAUGAGGAUCACCCAUGUGAGGAUAUCGGACGGACCAAGUUAACAUCCGCCGCGAGAAGGCACAUCGG | 114 nM | 31.1 nM |  | 
AGUCGGAGCAGAGGAUAUACAUGAGGAUCACCCAUGUAAAUGGAAUAAGACUGGAAACAGUCAAUGUAGAAGGCUGCUCCGACA | 68.5 nM | 673 nM |  | 
AGAUUUGUACAUGAGGAUCACCCAUGUUAAUAGGUGUUUGUCAGAAGGCAUUAAUAGAGAUUUAAUGAGGAUAUGAAGUUACAA |  |  | 70.3 nM | 46.3 nM
UUUUAACAUGAGGAUCACCCAUGUGAGGAUAUCGAAAUUUAUAUUUAUAUUAAUAUAUCGAGAAGGCACAUUUU | 99 nM | 144 nM |  | 
AUUAUAUUAGGAUAUUCGCUGUGGUACAUGAGGAUCACCCAUGUAUCUGCUUGUAUCAACGAAGAAGGAAUGUGUA | 15.5 nM | 16.8 nM |  | 
UUCGAGUAGCAAGGAUAUCUUAUUUAGAUUUUAAGAGAAGGUGCUUCACAGCUACAUGAGGAUCACCCAUGUCUUUCUUCUUAU |  |  | 35.6 nM | 26.3 nM
AUAUAUACAAAGUUACAUGAGGAUCACCCAUGUUUAUUGGGAAGAAGGGUAACAUUAUUAGAUGUAUAGGAUAUUUCACGAUUG |  |  | 513 nM | 320 nM
ACAUGAGGAUCACCCAUGUACAUGGGUUUAAUUGUGUGUUACGAGGAUAUGUAUUUGAAUUUACAACAGAAGGUGUAUUACUGU | 811 nM | 610 nM |  | 
ACUCCUCCUGUUAGGAUAUGCAUCGGGCUUCCGCAGCAGAAGGAACAUGAGGAUCACCCAUGUCAAAUAAAAUC | 19.6 nM | 155 nM |  | 
GCUGACGAUGUAGGAUAUCUCGACGAUAAGUCGAGAGAAGGACAUGAGGAUCACCCAUGUACUCCAACGUCAGCGAGGAAACUC | 18.2 nM | 18.5 nM |  | 
AACAGGUUCACAUGAGGAUCACCCAUGUUAGCCUAACGUAGGAGAAGGGCGGUAGCUGGGCUGACGUAGGAUAUCCUACUGUGA |  |  | 10 nM | 5.79 nM
